Peptide text beside a SMILES is read from it.
Tests used:
A3G = A3G (Homo sapiens, UniProt Q9HC16); assay: Inhibition of deamination activity of purified A3G; format: biochemical
SupT1 cells = assay: Alkaline comet assay in SupT1 cells; format: cell-based; details: no radiation; Tail DNA % and Olive Tail Moment
Method in brief: (§1)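 Alkaline comet assay. One day after culturing, cells were pre-treated or not with peptides for 2 h, then γ-irradiated (4 Gy) or mock-irradiated. Cells were embedded in low-melting agarose. Lysis was 2 h in ice-cold 2.5 M NaCl, 100 mM EDTA, 10 mM Tris pH 10, 1% Triton X-100 and 10% DMSO. DNA was unwound 20 min at 4°C in NaOH/EDTA pH 13 and electrophoresed 45 V, 20 min. Slides were neutralised and stained with ethidium bromide. Tail DNA % and Olive tail moment were scored from random fields.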

H9 cells = assay: Alkaline comet assay in H9 cells; format: cell-based; details: no radiation; Tail DNA % and Olive Tail Moment
Method in brief: as §1

[1] = molecular target: APOBEC3G (A3G), wild type, C-terminal His6 tag (human) (UniProt Q9HC16)
Chain of APOBEC3G (A3G), wild type, C-terminal His6 tag (human) (Q9HC16 whole entry): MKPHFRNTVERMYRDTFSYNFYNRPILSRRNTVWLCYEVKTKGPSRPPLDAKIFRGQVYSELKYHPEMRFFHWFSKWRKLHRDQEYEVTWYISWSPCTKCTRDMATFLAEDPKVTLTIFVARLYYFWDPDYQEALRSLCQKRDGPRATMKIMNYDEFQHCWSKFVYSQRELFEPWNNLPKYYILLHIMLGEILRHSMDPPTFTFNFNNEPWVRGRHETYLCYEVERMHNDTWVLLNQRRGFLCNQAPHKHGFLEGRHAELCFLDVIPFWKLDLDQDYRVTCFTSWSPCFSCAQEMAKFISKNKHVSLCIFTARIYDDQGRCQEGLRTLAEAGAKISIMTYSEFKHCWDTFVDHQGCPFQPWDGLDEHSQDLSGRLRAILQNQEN

[2] = molecular target: APOBEC3G (A3G), wild type, C-terminal His6 tag (human, UniProt Q9HC16 1-384); assay: cell-based or functional assay
Chain of APOBEC3G (A3G), wild type, C-terminal His6 tag (Q9HC16 whole entry): as above

Chain of A3G (Q9HC16 whole entry): as above

Molecule	IC50 (A3G) [µM]	IC50 of inhibition of ssDNA deamination by purified A3G [1] [µM]	also measured
CSCC[C@H](NC(=O)[C@@H](N)CCCNC(=N)N)C(=O)N[C@@H](Cc1c[nH]cn1)C(=O)N[C@@H](CC(N)=O)C(=O)N[C@@H](CC(=O)O)C(=O)N[C@H](C(=O)N[C@@H](Cc1c[nH]c2ccccc12)C(=O)N[C@H](C(=O)N[C@@H](CC(C)C)C(=O)N[C@@H](CC(C)C)C(=O)N[C@@H](CC(N)=O)C(=O)N[C@@H](CCC(N)=O)C(=O)N[C@@H](CCCNC(=N)N)C(=O)N[C@@H](CCCNC(=N)N)C(=O)NCC(=O)O)C(C)C)[C@@H](C)O [Peptide A3G226-240] (H-RMHNDTWVLLNQRRG-OH)	60	–	–
CC(C)C[C@H](NC(=O)[C@H](CCCNC(=N)N)NC(=O)[C@H](C)N)C(=O)N[C@@H](Cc1ccc(O)cc1)C(=O)N[C@@H](Cc1ccc(O)cc1)C(=O)N[C@@H](Cc1ccccc1)C(=O)N[C@@H](Cc1c[nH]c2ccccc12)C(=O)N[C@@H](CC(=O)O)C(=O)N[C@H](C(=O)O)[C@@H](C)O [Peptide A3F304-312] (H-ARLYYFWDT-OH)	8	–	DNA damage in non-irradiated SupT1 cells (comet assay) (SupT1 cells): did not induce breaks; DNA damage in non-irradiated H9 cells (comet assay) (H9 cells): did not induce breaks
Vif 25-39 (26A) (peptide)	–	8	–
CSCC[C@H](NC(=O)[C@H](C)NC(=O)[C@H](C)NC(=O)[C@H](C)NC(=O)[C@@H](N)C(C)C)C(=O)N[C@@H](Cc1ccc(O)cc1)C(=O)N[C@H](C(=O)N[C@@H](CO)C(=O)NCC(=O)N[C@@H](CCCCN)C(=O)N[C@@H](C)C(=O)N[C@@H](CCCNC(=N)N)C(=O)NCC(=O)N[C@@H](Cc1c[nH]c2ccccc12)C(=O)N[C@@H](Cc1ccccc1)C(=O)O)C(C)C [Vif 25-39 (26AAA28)] (H-VAAAMYVSGKARGWF-OH)	10	–	–
CC(C)C[C@H](NC(=O)[C@H](Cc1ccc(O)cc1)NC(=O)[C@@H](NC(=O)[C@H](CCC(=O)O)NC(=O)[C@H](Cc1cnc[nH]1)NC(=O)[C@H](CCCNC(=N)N)NC(=O)CNC(=O)[C@H](CCCNC(=N)N)NC(=O)[C@@H](NC(=O)[C@@H](N)Cc1c[nH]c2ccccc12)C(C)C)[C@@H](C)O)C(=O)N[C@@H](CS)C(=O)N[C@@H](Cc1ccc(O)cc1)C(=O)N[C@@H](CCC(=O)O)C(=O)N[C@H](C(=O)N[C@@H](CCC(=O)O)C(=O)O)C(C)C [Peptide A3G211-225] (H-WVRGRHETYLCYEVE-OH)	10	–	–
CSCC[C@H](NC(=O)[C@H](C)NC(=O)[C@H](C)NC(=O)[C@H](CCCCN)NC(=O)[C@@H](N)C(C)C)C(=O)N[C@@H](Cc1ccc(O)cc1)C(=O)N[C@H](C(=O)N[C@@H](CO)C(=O)NCC(=O)N[C@@H](CCCCN)C(=O)N[C@@H](C)C(=O)N[C@@H](CCCNC(=N)N)C(=O)NCC(=O)N[C@@H](Cc1c[nH]c2ccccc12)C(=O)N[C@@H](Cc1ccccc1)C(=O)O)C(C)C [Vif 25-39 (27AA28)] (H-VKAAMYVSGKARGWF-OH)	4.5	–	–
Vif 25-39 (27AA28) (peptide)	–	4.5	–
Vif25-36 (peptide)	–	50	–
Vif105-119 (peptide)	–	0.1	–
CC(C)C[C@H](NC(=O)[C@@H](N)CCCNC(=N)N)C(=O)N[C@@H](Cc1ccc(O)cc1)C(=O)N[C@@H](Cc1ccc(O)cc1)C(=O)N[C@@H](Cc1ccccc1)C(=O)N[C@@H](Cc1c[nH]c2ccccc12)C(=O)N[C@@H](CC(=O)O)C(=O)O [Peptide A3F305-311] (H-RLYYFWD-OH)	1	–	DNA damage in non-irradiated SupT1 cells (comet assay) (SupT1 cells): did not induce breaks; DNA damage in non-irradiated H9 cells (comet assay) (H9 cells): did not induce breaks
Vif 25-39 (26AAA28) (peptide)	–	10	–
CSCC[C@H](NC(=O)[C@H](Cc1c[nH]cn1)NC(=O)[C@H](Cc1c[nH]cn1)NC(=O)[C@H](CCCCN)NC(=O)[C@@H](N)C(C)C)C(=O)N[C@@H](Cc1ccc(O)cc1)C(=O)N[C@H](C(=O)N[C@@H](CO)C(=O)NCC(=O)N[C@@H](CCCCN)C(=O)N[C@@H](C)C(=O)N[C@@H](CCCNC(=N)N)C(=O)O)C(C)C [Vif25-36]	50	–	–
Vif26-39 (peptide)	–	80	–
CC[C@H](C)[C@H](N)C(=O)N[C@@H](Cc1c[nH]cn1)C(=O)N[C@@H](CC(C)C)C(=O)N[C@@H](Cc1ccc(O)cc1)C(=O)N[C@@H](Cc1ccc(O)cc1)C(=O)N[C@@H](Cc1ccccc1)C(=O)N[C@@H](CC(=O)O)C(=O)N[C@@H](CS)C(=O)N[C@@H](Cc1ccccc1)C(=O)O [Vif107-115] (H-IHLYYFDCF-OH)	–	–	DNA damage in non-irradiated SupT1 cells (comet assay) (SupT1 cells): did not induce any damage; Ki (A3G): ~1.71 µM; DNA damage in non-irradiated H9 cells (comet assay) (H9 cells): did not induce any damage
CSCC[C@H](NC(=O)[C@H](Cc1c[nH]cn1)NC(=O)[C@H](Cc1c[nH]cn1)NC(=O)[C@H](C)NC(=O)[C@@H](N)C(C)C)C(=O)N[C@@H](Cc1ccc(O)cc1)C(=O)N[C@H](C(=O)N[C@@H](CO)C(=O)NCC(=O)N[C@@H](CCCCN)C(=O)N[C@@H](C)C(=O)N[C@@H](CCCNC(=N)N)C(=O)NCC(=O)N[C@@H](Cc1c[nH]c2ccccc12)C(=O)N[C@@H](Cc1ccccc1)C(=O)O)C(C)C [Vif 25-39 (26A)]	8	–	–
CSCC[C@H](NC(=O)[C@H](Cc1c[nH]cn1)NC(=O)[C@H](Cc1c[nH]cn1)NC(=O)[C@H](CCCCN)NC(=O)[C@@H](N)C(C)C)C(=O)N[C@@H](Cc1ccc(O)cc1)C(=O)N[C@H](C(=O)N[C@@H](CO)C(=O)NCC(=O)N[C@@H](CCCCN)C(=O)N[C@@H](C)C(=O)N[C@@H](CCCNC(=N)N)C(=O)NCC(=O)N[C@@H](Cc1c[nH]c2ccccc12)C(=O)N[C@@H](Cc1ccccc1)C(=O)O)C(C)C [Vif25-39]	0.6	–	DNA damage in non-irradiated SupT1 cells (comet assay) (SupT1 cells): did not induce any damage; DNA damage in non-irradiated H9 cells (comet assay) (H9 cells): did not induce any damage
Vif25-39 (peptide)	–	0.6	–
ARLYYFWDT [A3F304-312]	–	8	–
RLYYFWD [A3F305-311]	–	1	–
RMHNDTWVLLNQRRG [A3G226-240]	–	60	–
WVRGRHETYLCYEVE [A3G211-225]	–	10	–
IHLYYFDCF [Vif107-115]	–	–	IC50 of inhibition of ssDNA deamination by purified A3G [2]: 0.1 µM

Reference: paper PMC4712096 (The FEBS journal, 2015)
